Measurements published in ChEMBL document CHEMBL1629441, “Synthesis, in vitro and in vivo biological evaluation, and comprehensive understanding of structure-activity relationships of dipeptidyl boronic acid proteasome inhibitors constructed from β-amino acids” (J Med Chem, 2010).

Assays:
[1] = Inhibition of human 20S proteasome chymotrypsin-like activity by fluorimetric assay
Outline: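 Human 20S proteasome preincubated with test compound, then Suc-Leu-Leu-Val-Tyr-AMC hydrolysis monitored 1 h at 37 °C by fluorescence (excitation 360 nm, 465 nm). Buffer pH 7.5: 20 mM Tris, 1 mM DTT, 10% glycerol, 0.02% (w/v) SDS; DMSO 3% (v/v) final. IC50 from five concentrations, each in duplicate; bortezomib standard.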

[2] = test system: BXPC-3; assay: Cytotoxicity against human BxPC3 cells after 72 hrs by MTT assay; format: functional, cell-based; conditions: BXPC-3, 72 h
Outline: (§1)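 MTT growth assay: 3000 cells per well seeded, after 24 h exposed to 10 drug concentrations for 72 h, then MTT (5 mg/mL stock) 4 h at 37 °C. Formazan dissolved in DMSO, absorbance at 540 nm. Points in triplicate; IC50 is mean of at least three independent determinations. Cells grown at 37 °C, 5% CO2 with FBS.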

[3] = test system: SW480; assay: Cytotoxicity against human SW480 cells after 72 hrs by MTT assay; format: functional, cell-based; conditions: SW480, 72 h; outline: as §1
[4] = test system: A549; assay: Cytotoxicity against human A549 cells after 72 hrs by MTT assay; format: functional, cell-based; conditions: A549, 72 h; outline: as §1
[5] = test system: PC-3; assay: Cytotoxicity against human PC3 cells after 72 hrs by MTT assay; format: functional, cell-based; conditions: PC-3, 72 h; outline: as §1
[6] = test system: SK-OV-3; assay: Cytotoxicity against human SKOV3 cells after 72 hrs by MTT assay; format: functional, cell-based; conditions: SK-OV-3, 72 h; outline: as §1
[7] = test system: HepG2; assay: Cytotoxicity against human HepG2 cells after 72 hrs by MTT assay; format: functional, cell-based; conditions: HepG2, 72 h; outline: as §1
[8] = test system: HL-60; assay: Cytotoxicity against human HL60 cells after 72 hrs by MTT assay; format: functional, cell-based; conditions: HL-60, 72 h; outline: as §1
[9] = Cytotoxicity against human RPMI18226 cells after 72 hrs by MTT assay; format: functional, cell-based; conditions: RPMI18226, 72 h; outline: as §1
[10] = Mean residence time (0-t) in Sprague-Dawley rat at 1 mg/kg, ig; format: ADME, organism-based; parameters: dose 1 mg/kg, route intragastric; conditions: in vivo, po
Outline: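 Male SD rats dosed intragastrically at 1.0 mg/kg from 0.5 mg/mL solution in 1% ethanol, 1% Tween80, 98% buffered saline. Heparinized blood (n = 4) centrifuged 4000 rpm, 5 min, 4 °C; plasma lower limit of detection 5 ng/mL.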

[11] = Mean residence time (0-t) in Sprague-Dawley rat at 1 mg/kg, iv; format: ADME, organism-based; parameters: dose 1 mg/kg, route intravenous; conditions: in vivo
Outline: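 Male SD rats given single 1.0 mg/kg iv bolus of solution (0.5 mg/mL) in 1% ethanol, 1% Tween80, 98% buffered saline. Heparinized blood samples (n = 4) centrifuged 4000 rpm, 5 min, 4 °C; plasma concentrations used to derive PK parameters.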

[12] = test system: Rattus norvegicus; assay: Toxicity in Sprague-Dawley rat assessed as incidence of mortality at 1 mg/kg, iv after 10 hrs; format: organism-based; parameters: dose 1 mg/kg, route intravenous; conditions: in vivo
Outline: (§2)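 Male SD rats dosed once at 1.0 mg/kg, iv bolus or intragastric, during the PK study. Dosing solution 0.5 mg/mL in 1% ethanol, 1% Tween80, 98% buffered saline. Animals observed for death and toxic reactions over 10 h. n = 4 per PK group.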

[13] = test system: Rattus norvegicus; assay: Toxicity in Sprague-Dawley rat assessed as incidence of mortality at 1 mg/kg, ig after 10 hrs; format: organism-based; parameters: dose 1 mg/kg, route intragastric; conditions: in vivo, po; outline: as §2

| Structure (SMILES) | IC50 ([1]; read-out: IC50) [µM] | other results |
| --- | --- | --- |
| O=C(CC(NC(=O)c1ccccc1)c1cccc(F)c1)N[C@@H](Cc1cccc(F)c1)B(O)O (some centres not stated) | 0.131 | – |
| CC(C)C[C@H](NC(=O)CC(NC(=O)c1ccccc1)c1ccccc1Cl)B(O)O (some centres not stated) | 0.0891 | – |
| COc1cccc(C(CC(=O)N[C@@H](CC(C)C)B(O)O)NC(=O)c2cccc3c2CCCC3)c1 (some centres not stated) | 0.158 | – |
| COc1cccc(C(CC(=O)N[C@@H](CC(C)C)B(O)O)NC(C)=O)c1 (some centres not stated) | – | IC50 [1]: Not Active |
| CC(C)C[C@H](NC(=O)CC(NC(=O)c1cccnc1)c1ccc([N+](=O)[O-])cc1)B(O)O (some centres not stated) | 7.3 | – |
| O=C(CC(NC(=O)c1ccccc1)c1cccc(F)c1)N[C@@H](Cc1ccccc1F)B(O)O (some centres not stated) | 0.301 | – |
| CC(C)C[C@H](NC(=O)CC(NC(=O)[C@H]1CCCc2ccccc21)c1cccc(Cl)c1)B(O)O (some centres not stated) | 0.0218 | – |
| O=C(CC(NC(=O)c1ccccc1)c1cccc(Cl)c1)N[C@@H](Cc1ccccc1)B(O)O (some centres not stated) | 1.62 | – |
| O=C(CC(NC(=O)c1ccccc1)c1cccc(F)c1)N[C@@H](Cc1ccccc1)B(O)O (some centres not stated) | 1.2 | – |
| COc1cccc(C(CC(=O)N[C@@H](Cc2cccc(F)c2)B(O)O)NC(=O)c2cccnc2)c1 (some centres not stated) | 0.0891 | – |
| COc1cccc(C(CC(=O)N[C@@H](Cc2ccc(C)cc2)B(O)O)NC(=O)c2cccnc2)c1 (some centres not stated) | 0.93 | – |
| CC(C)C[C@H](NC(=O)CC(NC(=O)c1ccccc1)c1ccccc1F)B(O)O (some centres not stated) | 0.0389 | – |
| CC(C)C[C@H](NC(=O)CC(NC(=O)c1ccccc1)c1cccc(F)c1)B(O)O (some centres not stated) | 0.019 | – |
| O=C(CC(NC(=O)c1ccccc1)c1cccc(Cl)c1)N[C@@H](Cc1cccc(F)c1)B(O)O (some centres not stated) | – | IC50 [1]: Not Active |
| Cc1ccc(C[C@H](NC(=O)CC(NC(=O)c2ccccc2)c2cccc(Cl)c2)B(O)O)cc1 (some centres not stated) | 1.15 | – |
| O=C(CC(NC(=O)c1ccccc1)c1cccc(Cl)c1)N[C@@H](CC1CCCCC1)B(O)O (some centres not stated) | – | IC50 [1]: Not Active |
| CC(C)C[C@H](NC(=O)CC(NC(=O)c1cnccn1)c1cccc(F)c1)B(O)O (some centres not stated) | 0.269 | – |
| CC(C)C[C@H](NC(=O)CC(NC(=O)c1cccnc1)c1ccccc1F)B(O)O (some centres not stated) | 1.1 | – |

| Structure (SMILES) | IC50 ([1]; read-out: IC50) [µM] | other results |
| --- | --- | --- |
| CCCC[C@H](NC(=O)CC(NC(=O)c1ccccc1)c1cccc(Cl)c1)B(O)O (some centres not stated) | 0.316 | – |
| COc1cccc(C(CC(=O)N[C@@H](CC(C)C)B(O)O)NC(=O)c2ccccc2)c1 (some centres not stated) | 0.0467 | – |
| COc1cccc(C(CC(=O)N[C@@H](CC(C)C)B(O)O)NC(=O)[C@H]2CCCc3ccccc32)c1 (some centres not stated) | 0.0281 | – |
| COc1ccccc1C(CC(=O)N[C@@H](CC(C)C)B(O)O)NC(=O)c1ccccc1 (some centres not stated) | 0.224 | – |
| Cc1ccccc1C[C@H](NC(=O)CC(NC(=O)c1ccccc1)c1cccc(Cl)c1)B(O)O (some centres not stated) | – | IC50 [1]: Not Active |
| CC(C)C[C@H](NC(=O)CC(NC(=O)c1ccc2ccccc2c1)c1cccc(Cl)c1)B(O)O (some centres not stated) | 0.117 | – |
| Cc1ccccc1C[C@H](NC(=O)CC(NC(=O)c1ccccc1)c1cccc(F)c1)B(O)O (some centres not stated) | – | IC50 [1]: Not Active |
| CC(C)C[C@H](NC(=O)CC(NC(=O)c1ccccc1)c1ccc(F)cc1)B(O)O (some centres not stated) | 0.0346 | – |
| CCCC[C@H](NC(=O)CC(NC(=O)c1ccccc1)c1cccc(F)c1)B(O)O (some centres not stated) | 1.25 | – |
| CC(C)C[C@H](NC(=O)CC(NC(=O)c1ccccc1)c1ccccc1[N+](=O)[O-])B(O)O (some centres not stated) | – | IC50 [1]: Not Active |
| COc1ccc(C(CC(=O)N[C@@H](CC(C)C)B(O)O)NC(=O)c2ccccc2)cc1 (some centres not stated) | 0.0328 | – |
| O=C(CC(NC(=O)c1ccccc1)c1cccc(F)c1)N[C@@H](Cc1ccc(F)cc1)B(O)O (some centres not stated) | 0.0758 | – |
| CC(C)C[C@H](NC(=O)CC(NC(=O)c1cccc2c1CCCC2)c1cccc(Cl)c1)B(O)O (some centres not stated) | 0.19 | – |
| CC(C)C[C@H](NC(=O)[C@H](Cc1ccccc1)NC(=O)c1cnccn1)B(O)O [BORTEZOMIB] | 0.00154 | IC50 [2]: 0.0194 µM; IC50 [3]: 0.0123 µM; IC50 [4]: 0.0139 µM; IC50 [5]: 0.0083 µM; IC50 [6]: 0.0668 µM; IC50 [7]: 0.0252 µM; IC50 [8]: 0.0035 µM; IC50 [9]: 0.0035 µM; MRT last [10]: 7.69 h; MRT last [11]: 1.4 h; Activity [12]: Toxic; Activity [13]: Toxic |
| CC(C)C[C@H](NC(=O)CC(NC(=O)c1cccnc1)c1ccccc1[N+](=O)[O-])B(O)O (some centres not stated) | – | IC50 [1]: Not Active |
| COc1cccc(C(CC(=O)N[C@@H](Cc2ccc(F)cc2)B(O)O)NC(=O)c2cccnc2)c1 (some centres not stated) | 0.063 | – |
| CC(C)C[C@H](NC(=O)CC(NC(=O)c1ccccc1)c1cccc([N+](=O)[O-])c1)B(O)O (some centres not stated) | 0.0426 | – |
